MC4R antag cAMP – antagonists of human melanocortin 4 receptor (MC4R); P32245; inhibition, % at 6.5 µM; actives 0.48% (n = 360,000); MC4R-expressing cells, MTII-stimulated cAMP, LANCE TR-FRET;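 active = inhibition above its plate's cutoff, the mean of tested wells on that plate plus 3 SD, cut at about 29% in these data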
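System – human MC4R-expressing U2OS cells · Also added – Melanotan II · Dosing – one concentration, 6.5 µM nominal · Timing – 30-min compound, 1-h challenge, 1-h detection, room temperature · Measured by – Eu-cAMP/anti-cAMP TR-FRET, emission 671 nm · Replicates – singlicate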
MC4R barr agon – agonists of human melanocortin 4 receptor (MC4R) beta-arrestin. P32245. U2OS MC4R beta-arrestin complementation, luminescence; percent of melanotan II response, DMSO zero. activation, % at 8.9 µM. actives 0.98% (n = 360,000);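 active = activation above a per-plate cutoff, the mean activation of sample wells on that plate plus 3 SD, cut at about 8% in these data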
NTR1 agonist – agonists of human neurotensin receptor NTR1; NTR1-U2OS beta-arrestin-GFP spot imaging, agonist mode; AID 493036; activation, % at 20 µM; P30989; actives 0.17% (n = 330,000);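 active = activation at or above 40% of the spot to cytoplasm intensity ratio, with at least 20 cells analyzed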
Target sequence (P30989 whole entry, looked up): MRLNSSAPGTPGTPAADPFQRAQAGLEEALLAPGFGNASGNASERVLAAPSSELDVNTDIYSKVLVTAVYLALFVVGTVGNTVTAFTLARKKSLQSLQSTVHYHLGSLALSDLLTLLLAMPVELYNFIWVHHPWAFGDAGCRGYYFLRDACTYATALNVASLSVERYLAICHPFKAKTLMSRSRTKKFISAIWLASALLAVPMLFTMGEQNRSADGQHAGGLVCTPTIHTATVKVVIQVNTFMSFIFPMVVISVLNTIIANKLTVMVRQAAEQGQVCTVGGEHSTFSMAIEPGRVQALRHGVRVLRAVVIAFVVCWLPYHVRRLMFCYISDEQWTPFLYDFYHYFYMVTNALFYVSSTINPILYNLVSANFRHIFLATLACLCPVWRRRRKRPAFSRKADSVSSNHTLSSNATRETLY
H9c2 TAG inh – inhibitors of triacylglycerol accumulation. H9c2 cells, Nile Red lipid (TAG) fluorescence; cells loaded with 200 µM oleic acid. actives 0.66% (n = 230,000). inhibition, % at 12.5 µM. AID 651582;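 active = pattern-corrected inhibition of lipid staining of at least 50% with the nuclear-stain viability signal not falling by more than 50%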
Tb MetRS inh – blocks T. brucei methionyl-tRNA synthetase activity; actives 0.4% (n = 360,000); inhibition, % at 11.9 µM; AID 624268; purified T. brucei MetRS, ATP depletion, Kinase-Glo luminescence;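 active = inhibition above a per-plate cutoff of the control wells' mean inhibition plus 3 SD, cut at about 5.5% in these data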
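Material – parasite MetRS enzyme · Medium – HEPES-MgCl2-KCl buffer plus DTT, spermine, BSA, pyrophosphatase · Reagent – ATP, methionine and E. coli bulk tRNA substrates · Times – 15 min enzyme-compound preincubation, 2 h reaction, 10 min detection, 25 °C · Measured by – luminescence of leftover ATP · Evaluation – percent inhibition relative to median high and low control wells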
aDG glyco act – alpha-DG glycosylation activation; Pro5-aDG cells, alpha-DG glycosylation AlphaScreen (IIH6); 0% Pro5, 100% B10-LARGE cell signal; activation, % at 10 µM; actives 0.22% (n = 360,000);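 active = activation of at least 8% versus controls, or a plate z-score of at least 8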;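 note: Pro5 are CHO cells carrying HIG-tagged alpha-DG that lacks glycosylation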
TAG conf – triacylglycerol accumulation inhibition, confirmation; shares compounds with H9c2 TAG inh; actives 71% (n = 990); inhibition, % at 12.5 µM; AID 651629; H9c2 lipid accumulation, Nile Red fluorescence; cells loaded with 200 µM oleic acid;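 active = mean inhibition across replicates of 40% or more; inactive = mean inhibition below 40%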
Of the large screens only hits and unclear results are named; the others gave an inactive call (follow-up assays come after a bar, where shown). A selection: hits, their analogues and other compounds. The true share with any hit is near 2.4%.

COc1ccc(Cl)cc1-c1cc(C(=O)Nc2ccc(Br)cc2)[nH]n1	none (no result: NTR1 agonist)
Cc1ccc(S(=O)(=O)NC2=C(N3CCN(c4ccccc4F)CC3)C(=O)c3ccccc3C2=O)cc1	H9c2 TAG inh 68 | TAG conf 78
O=C1NC[C@@H](CCCCN2CCN(CCC3CCCCC3)C(=O)C2=O)N(CC2CCCCC2)C1=O	none (no result: MC4R antag cAMP, MC4R barr agon, NTR1 agonist, H9c2 TAG inh)
CC(C)C(C(=O)NCc1ccccc1)N1CCN(C(=O)C2CCCO2)CC1 (configuration not stated)	none (no result: MC4R antag cAMP, MC4R barr agon, NTR1 agonist, H9c2 TAG inh)
Cn1c(=O)c2cc(NC(=S)NCc3ccccc3F)ccc2n1Cc1cccc(C(F)(F)F)c1	none (no result: NTR1 agonist)
Cc1ccc(-c2csc(NC(=O)CSc3nc4ccccc4c(=O)n3CCCN(C)C)n2)cc1	H9c2 TAG inh 70.4 | TAG conf 82.8
CCOC(=O)c1ccc2ncc(C(=O)OCC)c(NCCN3CCOCC3)c2c1	none (no result: H9c2 TAG inh)
O=C(Nc1csc([N+](=O)[O-])c1)Nc1c(Cl)cccc1Cl	none
CCOC(=O)[C@]12CCC=C1N(Cc1cccc3ccccc13)C(=O)[C@H](CC(=O)NCCc1ccccc1OC)C2	none (no result: MC4R antag cAMP, MC4R barr agon, NTR1 agonist, H9c2 TAG inh)
CC(=O)c1cccc(-c2ccnc3c2CC(C(=O)NCc2ccco2)O3)c1 (configuration not stated)	H9c2 TAG inh 57 (no result: NTR1 agonist) | TAG conf 59
COc1ccccc1CNC(=O)Nc1nc(C(N)CCc2ccccc2)cs1 (configuration not stated)	H9c2 TAG inh 57.4 (no result: NTR1 agonist) | TAG conf inactive
C[C@@H]1CN([C@@H](C)CO)S(=O)(=O)c2ccc(-c3ccccc3)cc2O[C@@H]1CN(C)Cc1ccccc1C(=O)O	none (no result: NTR1 agonist)
O=c1cc(N2CCOCC2)[nH]c(=O)n1C1CCCCC1	none
O=C1C=CC(=NN=C(c2ccccc2)c2ccccc2)C=C1	none (no result: MC4R antag cAMP, MC4R barr agon, NTR1 agonist, H9c2 TAG inh)
O=C(Nc1sc2c(c1-c1nc3ccccc3[nH]1)CCCC2)C1CCCC1	H9c2 TAG inh 58 | TAG conf 60
CCCC(=O)Nc1ccc2nc(SCC(=O)Nc3ccc(N4CCOCC4)c(Cl)c3)sc2c1	H9c2 TAG inh 51 | TAG conf inactive
CCOC(=O)CCC(NC(=O)c1ccc(NCN2C(=O)c3ccccc3C2=O)cc1)C(=O)OCC (configuration not stated)	none
COC(=O)[C@@H](CC(C)C)N(Cc1ccccc1)S(=O)(=O)N(Cc1ccccc1)[C@@H](CC(C)C)C(=O)OC	H9c2 TAG inh 62 | TAG conf inactive
COc1ccc(-c2cc(NC=O)c3ncc(-c4ccc(OC)c(OC)c4)n3c2)cc1	H9c2 TAG inh 55.6 (no result: NTR1 agonist) | TAG conf 65.5
CSc1nc(NCCN(C)C)c2sc3nc(-c4ccco4)c4c(c3c2n1)CCC4	H9c2 TAG inh 51 (no result: NTR1 agonist) | TAG conf inactive
COc1ccc(C(=O)N2CCC(C)(C(=O)NS(=O)(=O)C3CC3)C2)cc1 (configuration not stated)	none (no result: NTR1 agonist)
Cc1cc(N/N=C/c2cccc([N+](=O)[O-])c2)nc(-n2nc(C)cc2C)n1	H9c2 TAG inh 71.1 | TAG conf inactive
Cc1[nH]c2ccccc2c1C(=O)C(=O)N1CCN(C)CC1	none
CCOc1ccccc1NC(=O)c1cccc(NC(=O)c2ccco2)c1	H9c2 TAG inh 79 | TAG conf 82
COC(=O)C[C@H]1C=C[C@H](NS(=O)(=O)c2cn(C)cn2)[C@@H](CO)O1	none (no result: MC4R antag cAMP, MC4R barr agon, NTR1 agonist, H9c2 TAG inh)
COc1ccc(-c2cc3nc(-c4ccccc4)cc(N4CCN(C(=O)c5ccccc5)CC4)n3n2)cc1	H9c2 TAG inh 52 (no result: NTR1 agonist) | TAG conf 42
O=C(NCCc1c[nH]c2ccccc12)C1CCC(Cn2c(=S)[nH]c3ccccc3c2=O)CC1 (configuration not stated)	H9c2 TAG inh 65.5 | TAG conf 60.6
COc1ccc(NC(=O)CCCn2c(=S)[nH]c3ccccc3c2=O)cc1	none
Cc1cc(NC(=O)c2cc(-c3cccc(Cl)c3)on2)no1	none (no result: H9c2 TAG inh)
CCCCCCCCn1c(N2CCN(c3cccc(Cl)c3)CC2)nc2c1c(=O)[nH]c(=O)n2C	H9c2 TAG inh 65.3 | TAG conf 65.6
Cc1ccc2nc3n(c(=O)c2c1)-c1cc2ccccc2cc1C(=O)NC3Cc1ccc(O)cc1 (configuration not stated)	H9c2 TAG inh 64 (no result: NTR1 agonist) | TAG conf 57
O=[N+]([O-])c1cccc(S(=O)(=O)N2CN(c3ccc(Br)cc3)c3nc4ccccc4nc32)c1	H9c2 TAG inh 62 | TAG conf 49
C#CCOCCOCCOCCNc1nc(N2CCOCC2)nc(N2CCN(C(=O)CCCCCCCCCCNC(=O)[C@H]([C@@H](C)CC)n3cc(CCCCN=C(N)N)nn3)CC2)n1	none
Cc1ccc(N=N/C(=C\O)C(=O)c2ccc(Cl)cc2)cc1	none
O=C(Cc1coc2ccc3ccccc3c12)Nc1nccs1	H9c2 TAG inh 51.8 | TAG conf 43.1
COCCS(=O)(=O)N(Cc1ccc(Br)cc1)[C@@H](C)C(=O)OC	H9c2 TAG inh 53 | TAG conf inactive
COC(=O)C1=C(c2ccc(OC)cc2)OC(=O)C1(C)C	H9c2 TAG inh 60 | TAG conf inactive
COc1ccc(S(=O)(=O)NCc2ccco2)cc1N(C)S(=O)(=O)c1ccccc1	none
